# Data as given in ChEMBL document CHEMBL2380300, “Identification of new peptide amides as selective cathepsin L inhibitors: the first step towards selective irreversible inhibitors?” (Bioorg Med Chem Lett, 2013).
# Square brackets hold non-standard residues; d marks the D form. Peptide text beside a SMILES is read from it. * marks the point of attachment. ξ: configuration not given here. Bip = N[C@@H](Cc1ccc(-c2ccccc2)cc1)C(=O)O; Phe(4-NH2) = Nc1ccc(C[C@H](N)C(=O)O)cc1; Cbz = O=C(OCc1ccccc1)*; ξPip = O=C(O)C1CCCCN1
# How the values were obtained:
# Homo sapiens [1] = organism: Homo sapiens; assay: Selectivity ratio of Ki for recombinant cathepsin-B (unknown origin) to Ki for recombinant cathepsin-L (unknown origin)
# Outline: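 Selectivity factor FB = Ki(CatB)/Ki(CatL). Both Ki values come from kinetic runs with the recombinant enzymes, each using at least three inhibitor concentrations in duplicate.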
# Cathepsin B = Cathepsin B (Homo sapiens, UniProt P07858); assay: Inhibition of recombinant cathepsin-B (unknown origin) using Z-Arg-Arg-AMC as substrate by fluorescence assay
# Outline: (§1)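 Kinetic assay with recombinant enzyme. Peptide amide stock concentrations were set by amino-acid analysis. Ki was derived from at least three inhibitor concentrations, each measured in duplicate.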
# Procathepsin L = Procathepsin L (Homo sapiens, UniProt P07711); assay: Inhibition of recombinant cathepsin-L (unknown origin) using Z-Phe-Arg-AMC as substrate by fluorescence assay; outline: as §1
# Sequence of Procathepsin L (P07711 whole entry): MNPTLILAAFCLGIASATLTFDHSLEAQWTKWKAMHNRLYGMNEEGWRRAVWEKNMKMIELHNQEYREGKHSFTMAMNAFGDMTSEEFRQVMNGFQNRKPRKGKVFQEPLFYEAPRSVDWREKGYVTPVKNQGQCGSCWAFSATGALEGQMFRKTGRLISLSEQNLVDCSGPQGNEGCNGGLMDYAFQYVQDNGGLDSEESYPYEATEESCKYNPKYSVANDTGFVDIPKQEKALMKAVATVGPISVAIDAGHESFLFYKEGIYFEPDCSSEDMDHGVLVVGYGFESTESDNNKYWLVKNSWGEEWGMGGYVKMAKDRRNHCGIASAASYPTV
# Cathepsin K = biological target: T1, Cathepsin K (Homo sapiens, UniProt P43235); assay: Inhibition of recombinant cathepsin-K (unknown origin) using Z-Phe-Arg-AMC as substrate by fluorescence assay
# T1 sequence (P43235 whole entry): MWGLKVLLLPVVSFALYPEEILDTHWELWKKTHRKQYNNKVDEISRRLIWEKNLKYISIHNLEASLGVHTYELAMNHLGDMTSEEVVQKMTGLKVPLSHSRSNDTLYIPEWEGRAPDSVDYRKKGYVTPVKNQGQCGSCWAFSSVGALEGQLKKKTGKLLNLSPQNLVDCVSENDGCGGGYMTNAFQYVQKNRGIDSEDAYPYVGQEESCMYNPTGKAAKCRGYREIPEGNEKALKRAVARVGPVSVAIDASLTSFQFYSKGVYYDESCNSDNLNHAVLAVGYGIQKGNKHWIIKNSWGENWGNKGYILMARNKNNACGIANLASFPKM
# Outline: (§2)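 Recombinant enzyme kinetics. Inhibitor stocks were quantified by amino-acid analysis. Ki was obtained from a minimum of four inhibitor concentrations, each run in duplicate.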
# Homo sapiens [2] = organism: Homo sapiens; assay: Selectivity ratio of Ki for recombinant cathepsin-S (unknown origin) to Ki for recombinant cathepsin-L (unknown origin)
# Outline: (§3)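 FK = Ki(CatK)/Ki(CatL) and FS = Ki(CatS)/Ki(CatL). Each Ki comes from recombinant enzyme kinetics over a minimum of four inhibitor concentrations, each measured in duplicate.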
# Cathepsin S = Cathepsin S (Homo sapiens, UniProt P25774); assay: Inhibition of recombinant cathepsin-S (unknown origin) using Z-Val-Arg-AMC as substrate by fluorescence assay; outline: as §2
# Sequence of Cathepsin S (P25774 whole entry): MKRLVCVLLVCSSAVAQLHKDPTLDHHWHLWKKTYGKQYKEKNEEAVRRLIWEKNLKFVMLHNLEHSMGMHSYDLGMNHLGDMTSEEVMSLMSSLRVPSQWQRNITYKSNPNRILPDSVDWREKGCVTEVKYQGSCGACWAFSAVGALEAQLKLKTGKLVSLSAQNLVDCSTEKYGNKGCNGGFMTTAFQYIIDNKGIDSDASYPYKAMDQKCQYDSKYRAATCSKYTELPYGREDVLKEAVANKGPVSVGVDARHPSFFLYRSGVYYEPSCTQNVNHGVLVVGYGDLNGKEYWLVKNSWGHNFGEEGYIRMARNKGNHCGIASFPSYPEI
# Homo sapiens [3] = organism: Homo sapiens; assay: Selectivity ratio of Ki for recombinant cathepsin-K (unknown origin) to Ki for recombinant cathepsin-L (unknown origin); outline: as §3
Ratio Ki (Homo sapiens [1]),Ki (Cathepsin B),Ki (Procathepsin L),Ki (Cathepsin K),Ratio Ki (Homo sapiens [2]),Ki (Cathepsin S),Ratio Ki (Homo sapiens [3]),Compound
20,134 µM,6.8 µM,–,–,–,–,NCCCC[C@H](NC(=O)[C@H](Cc1ccccc1)NC(=O)c1c(F)c(F)c(F)c(F)c1F)C(N)=O
18,56 µM,3.1 µM,–,–,–,–,NCCCC[C@H](NC(=O)[C@H](Cc1c[nH]cn1)NC(=O)OCc1ccccc1)C(N)=O (Cbz-His-Lys-NH2)
9,26 µM,2.9 µM,–,–,–,–,CN(C)c1ccc(C(=O)N[C@@H](Cc2ccccc2)C(=O)N[C@@H](CCCCN)C(N)=O)cc1
96,135 µM,1.4 µM,–,–,–,–,NCCCC[C@H](NC(=O)[C@H](Cc1ccc(O)cc1)NC(=O)OCc1ccccc1)C(N)=O (Cbz-Tyr-Lys-NH2)
310,4340 µM,14 µM,–,–,–,–,CC(C)C[C@H](NC(=O)[C@H](Cc1ccccc1)NC(=O)OCc1ccccc1)C(N)=O (Cbz-Phe-Leu-NH2)
636,2040 µM,3.2 µM,–,–,–,–,NCCCC[C@H](NC(=O)[C@H](Cc1ccccc1)NC(=O)CCc1ccccc1)C(N)=O
34,58 µM,1.7 µM,–,–,–,–,NCCCC[C@H](NC(=O)[C@H](Cc1ccc(-c2cccc(Cl)c2)cc1)NC(=O)OCc1ccccc1)C(N)=O
54,135 µM,2.5 µM,–,–,–,–,NCCCC[C@H](NC(=O)[C@H](Cc1ccccc1)NC(=O)CCc1ccc(O)cc1)C(N)=O
80,623 µM,7.8 µM,–,–,–,–,NCCCC[C@H](NC(=O)[C@H](Cc1ccccc1)NC(=O)C1=CCCC1)C(N)=O
651,1760 µM,2.7 µM,–,–,–,–,NCCCC[C@H](NC(=O)[C@H](Cc1ccccc1)NC(=O)c1cc([N+](=O)[O-])ccc1Cl)C(N)=O
2140,835 µM,0.39 µM,639 µM,51,20 µM,1640,NCCCC[C@H](NC(=O)[C@H](Cc1ccccc1)NC(=O)[C@H](Cc1c[nH]c2ccccc12)NC(=O)OCc1ccccc1)C(N)=O (Cbz-Trp-Phe-Lys-NH2)
595,1550 µM,2.6 µM,–,–,–,–,CNCCCC[C@H](NC(=O)[C@H](Cc1ccccc1)NC(=O)OCc1ccccc1)C(N)=O
506,3550 µM,7 µM,–,–,–,–,NCCCC[C@H](NC(=O)[C@H](Cc1ccccc1)NC(=O)[C@H](CCC(N)=O)NC(=O)OCc1ccccc1)C(N)=O (Cbz-Gln-Phe-Lys-NH2)
1680,1490 µM,0.89 µM,284 µM,46,41.1 µM,319,NCCCC[C@H](NC(=O)[C@H](Cc1ccccc1)NC(=O)[C@H](CCCCN)NC(=O)OCc1ccccc1)C(N)=O (Cbz-Lys-Phe-Lys-NH2)
113,261 µM,2.3 µM,–,–,–,–,NCCCC[C@H](NC(=O)[C@H](Cc1ccccc1)NC(=O)c1ccc(Br)cc1)C(N)=O
28,74 µM,2.6 µM,–,–,–,–,NCCCC[C@H](NC(=O)[C@H](Cc1ccc(-c2ccc(-c3ccccc3)cc2)cc1)NC(=O)OCc1ccccc1)C(N)=O
–,–,16 µM,–,–,–,–,C[C@H](NC(=O)[C@H](Cc1ccccc1)NC(=O)OCc1ccccc1)C(N)=O
312,312 µM,1 µM,–,–,–,–,CC(C)(C)c1ccc(C(=O)N[C@@H](Cc2ccccc2)C(=O)N[C@@H](CCCCN)C(N)=O)cc1
24,100 µM,4.2 µM,–,–,–,–,NCCCC[C@H](NC(=O)[C@H](Cc1c[nH]c2ccccc12)NC(=O)OCc1ccccc1)C(N)=O (Cbz-Trp-Lys-NH2)
–,–,17 µM,–,–,–,–,CC(C)[C@H](NC(=O)[C@H](Cc1ccccc1)NC(=O)OCc1ccccc1)C(N)=O (Cbz-Phe-Val-NH2)
169,3390 µM,20 µM,–,–,–,–,Cc1cccc(C)c1C(=O)N[C@@H](Cc1ccccc1)C(=O)N[C@@H](CCCCN)C(N)=O
15,80 µM,5.5 µM,–,–,–,–,NCCCC[C@H](NC(=O)[C@H](Cc1ccccc1)NC(=O)c1ccccn1)C(N)=O
187,860 µM,4.6 µM,–,–,–,–,NCCCC[C@H](NC(=O)[C@H](Cc1ccccc1)NC(=O)c1ccnc(-c2cc(C(=O)O)ccn2)c1)C(N)=O

Ratio Ki (Homo sapiens [1]),Ki (Cathepsin B),Ki (Procathepsin L),Ki (Cathepsin K),Ratio Ki (Homo sapiens [2]),Ki (Cathepsin S),Ratio Ki (Homo sapiens [3]),Compound
–,–,14 µM,–,–,–,–,NC(=O)[C@H](Cc1c[nH]cn1)NC(=O)[C@H](Cc1ccccc1)NC(=O)OCc1ccccc1 (Cbz-Phe-His-NH2)
703,2460 µM,3.5 µM,–,–,–,–,NCCC[C@H](NC(=O)[C@H](Cc1ccccc1)NC(=O)OCc1ccccc1)C(N)=O
30,148 µM,5 µM,–,–,–,–,NCCCC[C@H](NC(=O)[C@H](Cc1ccccc1)NC(=O)c1ccc(N)nc1)C(N)=O
272,706 µM,2.6 µM,–,–,–,–,CC(=O)Oc1ccc(C(=O)N[C@@H](Cc2ccccc2)C(=O)N[C@@H](CCCCN)C(N)=O)cc1
810,3410 µM,4.2 µM,47 µM,13,56 µM,11,NCCCC[C@H](NC(=O)[C@H](Cc1ccccc1)NC(=O)OCc1ccccc1)C(N)=O
–,–,28 µM,–,–,–,–,NC(=O)[C@H](N)NC(=O)[C@H](Cc1ccccc1)NC(=O)OCc1ccccc1
425,1020 µM,2.4 µM,–,–,–,–,CC(=O)Oc1cccc(C(=O)N[C@@H](Cc2ccccc2)C(=O)N[C@@H](CCCCN)C(N)=O)c1
156,389 µM,2.5 µM,–,–,–,–,Cc1cccc(-c2ccc(C[C@H](NC(=O)OCc3ccccc3)C(=O)N[C@@H](CCCCN)C(N)=O)cc2)c1
107,2790 µM,26 µM,–,–,–,–,NC(=O)[C@H](Cc1ccc(N)cc1)NC(=O)[C@H](Cc1ccccc1)NC(=O)OCc1ccccc1 (Cbz-Phe-[Phe(4-NH2)]-NH2)
1760,1300 µM,0.74 µM,147 µM,11,8.5 µM,198,N=C(N)NCCC[C@H](NC(=O)OCc1ccccc1)C(=O)N[C@@H](Cc1ccccc1)C(=O)N[C@@H](CCCCN)C(N)=O (Cbz-Arg-Phe-Lys-NH2)
12,349 µM,28 µM,–,–,–,–,N=C(N)NCCC[C@H](NC(=O)[C@H](Cc1ccccc1)NC(=O)OCc1ccccc1)C(N)=O (Cbz-Phe-Arg-NH2)
301,301 µM,1 µM,–,–,–,–,NCCCC[C@H](NC(=O)[C@H](Cc1ccccc1)NC(=O)c1ccc2ccccc2c1)C(N)=O
66,113 µM,1.7 µM,–,–,–,–,Cc1ccc(-c2ccc(C[C@H](NC(=O)OCc3ccccc3)C(=O)N[C@@H](CCCCN)C(N)=O)cc2)cc1
9,84 µM,9 µM,–,–,–,–,NCCCC[C@H](NC(=O)[C@H](Cc1ccccc1)NC(=O)c1ccc(-c2ccccc2)cc1)C(N)=O
11,245 µM,23 µM,–,–,–,–,Cc1ccccc1-c1ccc(C[C@H](NC(=O)OCc2ccccc2)C(=O)N[C@@H](CCCCN)C(N)=O)cc1
325,39 µM,0.12 µM,24 µM,233,28 µM,200,NCCCC[C@H](NC(=O)[C@H](Cc1ccc(-c2cccs2)cc1)NC(=O)OCc1ccccc1)C(N)=O
111,7100 µM,64 µM,–,–,–,–,CSCC[C@H](NC(=O)[C@H](Cc1ccccc1)NC(=O)OCc1ccccc1)C(N)=O (Cbz-Phe-Met-NH2)
8.4,51 µM,6.1 µM,–,–,–,–,NCCCC[C@H](NC(=O)[C@H](Cc1ccccc1)NC(=O)C1CCCCN1)C(N)=O (stereo partly drawn) (H-[ξPip]-Phe-Lys-NH2)
64,1730 µM,27 µM,–,–,–,–,NC(=O)[C@H](CCCC(N)O)NC(=O)[C@H](Cc1ccccc1)NC(=O)OCc1ccccc1 (stereo partly specified)
21,38 µM,1.8 µM,–,–,–,–,NCCCC[C@H](NC(=O)[C@H](Cc1ccc(-c2cccc(N)c2)cc1)NC(=O)OCc1ccccc1)C(N)=O
2630,1180 µM,0.45 µM,213 µM,27,12 µM,473,CC(C)C[C@H](NC(=O)OCc1ccccc1)C(=O)N[C@@H](Cc1ccccc1)C(=O)N[C@@H](CCCCN)C(N)=O (Cbz-Leu-Phe-Lys-NH2)
32,77 µM,2.4 µM,–,–,–,–,NCCCC[C@H](NC(=O)[C@H](Cc1ccc(-c2ccccc2)cc1)NC(=O)OCc1ccccc1)C(N)=O (Cbz-[Bip]-Lys-NH2)
